Tests used:
EI^WT = test: Enzyme kinetic assay; format: biochemical, E. coli; conditions: 37°C
Procedure, shortened: (§1)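 Wild-type E. coli Enzyme I or its H189Q or H189A active-site mutant, expressed and purified. PEP hydrolysis to inorganic phosphate and pyruvate was followed spectrophotometrically at 37°C with a coupled phosphate-detection kit. Enzymatic velocities at varying PEP were fit to the Michaelis-Menten equation to give Km. For display, velocities were normalised to each fit's maximum velocity.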

EI^Q (H189Q) = test: Enzyme kinetic assay; format: biochemical, E. coli; conditions: 37°C
Procedure, shortened: as §1

EI^A (H189A) = test: Enzyme kinetic assay; format: biochemical, E. coli; conditions: 37°C
Procedure, shortened: as §1

isolated EIC = conditions: cited from earlier work

C=C(OP(=O)(O)O)C(=O)O [PEP, phosphoenolpyruvate]
Km (EI^WT): ~330 µM
Km (EI^Q (H189Q)): ~130 µM
Km (EI^A (H189A)): < 50 µM
Km (isolated EIC): ~370 µM
